Measurements as given in PMC11696060 (Nature Communications, 2025).

Columns and labels:
[1] = system: wild-type Arabidopsis seedlings; test: Hypocotyl elongation assay, wild-type Arabidopsis co-treated with KAR2; type: in vivo, Arabidopsis thaliana; conditions: 0.3 µM KAR2
[2] = system: wild-type Arabidopsis seeds; type: in vivo, Arabidopsis thaliana; conditions: after high temperature, 1 µM KAR2
Method in brief: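 Sterilized, stratified Columbia seeds (~30 per well) sown on 0.2% phytoagar containing 1 µM KAR₂ and a concentration series of test compound. Incubated at 30 °C under continuous white light (20 μmol m⁻² s⁻¹) 48 h, then 22 °C for 48 h. Germination % = germinated/total seeds per well; 6 biological replicates, means ± SE; one-way ANOVA with Tukey's HSD.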

## O=C(N1CCc2ccccc21)n1ccnn1 [KK094]
[1]
  Concentration at which KAR2-suppressed hypocotyl length is restored: 0.3 µM
[2]
  Concentration inhibiting the recovery of seed germination by KAR2: 100 µM
